Assay results published in ChEMBL document CHEMBL3351274, “Sensitization of tumor necrosis factor-related apoptosis-inducing ligand (TRAIL)-resistant primary prostate cancer cells by isoegomaketone from Perilla frutescens” (J Nat Prod, 2014).
Activity calls are given as the source filed them. The calls are words filed in the database; no cut-off is given here.

Assays:
[1] = species: Homo sapiens; assay: Induction of apoptosis in human RC-58T/h/SA#4 cells assessed as CHOP expression after 3 to 24 hrs by immunoblotting analysis relative to untreated control; format: functional, cell-based
Outline: (§1)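 RC-58T/h/SA#4 cells seeded at 5 × 10^4 cells/mL and cultured 24 h, then given compound across a concentration series or at fixed dose over a time course. Lysates were quantified by BCA. 10 μg protein/lane run on 12% SDS-PAGE and transferred to nitrocellulose. Blots probed for p53, CHOP and β-actin with HRP secondary and ECL.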

[2] = Induction of apoptosis in human RC-58T/h/SA#4 cells assessed as CHOP expression at 20 uM after 12 hrs by immunoblotting analysis relative to untreated control; format: functional; outline: as §1
[3] = Sensitization of TRAIL-induced apoptosis in human RC-58T/h/SA#4 cells assessed as PARP cleavage at 20 uM after 24 hrs by immunoblotting analysis relative to untreated control; format: functional
Outline: (§2)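 Cells seeded at 5 × 10^4 cells/mL and cultured 24 h, then given 20 μM compound and/or 100 ng/mL TRAIL for 24 h. Whole-cell lysate made in Tris/NaCl/EDTA/NaF/pyrophosphate/PMSF/aprotinin buffer, 30 min on ice, protein measured by BCA. 12% SDS-PAGE at 10 μg/lane, nitrocellulose blot, primary antibodies (caspase-3, -8, -9, Bax, Bcl-2, PARP) overnight at 4 °C, HRP secondary, ECL.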

[4] = Induction of apoptosis in human RC-58T/h/SA#4 cells assessed as p53 expression at 20 uM after 18 hrs by immunoblotting analysis relative to untreated control; format: functional; outline: as §1
[5] = Sensitization of TRAIL-induced apoptosis in human RC-58T/h/SA#4 cells assessed as cytochrome C level in cytosol at 20 uM after 24 hrs by immunoblotting analysis relative to untreated control; format: functional
Outline: (§3)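 Cells given 20 μM compound and/or 100 ng/mL TRAIL for 24 h. Mitochondrial and cytosolic fractions prepared with a mitochondria isolation kit. Fractions resolved by 12% SDS-PAGE at 10 μg/lane and immunoblotted with anti-cytochrome c or anti-AIF overnight at 4 °C, then HRP secondary and ECL detection.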

[6] = Induction of apoptosis in human RC-58T/h/SA#4 cells assessed as p53 expression at 20 uM after 3 hrs by immunoblotting analysis relative to untreated control; format: functional; outline: as §1
[7] = species: Homo sapiens; assay: Sensitization of TRAIL-induced cytotoxicity against human RC-58T/h/SA#4 cells assessed as cell viability at 5 to 20 uM after 24 hrs by SRB assay; format: functional, cell-based
Outline: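 Cells seeded at 5 × 10^4 cells/mL, grown in DMEM with 10% FBS, and given the compound with or without 100 ng/mL TRAIL for 24 h at 37 °C, 5% CO2. RWPE-1 tested at 20 μM. Cells fixed in 12% TCA for 1 h at 4 °C, stained 1 h with 0.4% SRB, washed in 1% acetic acid, dye dissolved in 10 mM Tris and absorbance read. Three experiments, means ± SD.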

[8] = species: Homo sapiens; assay: Sensitization of TRAIL-induced apoptosis in human RC-58T/h/SA#4 cells assessed as cell viability at 20 uM after 24 hrs by SRB assay in presence of NAC
[9] = species: Homo sapiens; assay: Induction of apoptosis in human RC-58T/h/SA#4 cells assessed as AIF level in mitochondria at 20 uM after 24 hrs by immunoblotting analysis relative to untreated control; format: functional, cell-based
Outline: (§4)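 Cells grown in DMEM/10% FBS at 37 °C, 5% CO2, then treated 24 h with compound (20 μM) with or without TRAIL (100 ng/mL). Whole lysates were used for Bax and Bcl-2. Cytosolic and mitochondrial fractions were prepared with a mitochondria isolation kit for AIF and cytochrome c. Blotting used 10 μg protein/lane, 12% SDS-PAGE, nitrocellulose, overnight primary antibody at 4 °C and ECL detection.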

[10] = Induction of apoptosis in human RC-58T/h/SA#4 cells assessed as p53 expression at 20 uM after 12 hrs by immunoblotting analysis relative to untreated control; format: functional; outline: as §1
[11] = species: Homo sapiens; assay: Induction of apoptosis in human RC-58T/h/SA#4 cells at 20 uM after 24 hrs by annexin-V/propidium iodide staining-based flow cytometry relative to control; format: functional, cell-based
Outline: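 RC-58T/h/SA#4 cells seeded at 1 × 10^5 cells/mL in 6-well plates and given 20 μM compound and/or 100 ng/mL TRAIL for 24 h. Cells washed in ice-cold PBS, labelled with annexin V Alexa Fluor 488 for 30 min at 4 °C in the dark, then with PI. Annexin V-positive fraction counted by flow cytometry; three independent experiments, means ± SD, Student's t-test.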

[12] = Induction of apoptosis in human RC-58T/h/SA#4 cells assessed as DR5 expression at 20 uM after 24 hrs by immunoblotting analysis relative to untreated control; format: functional
[13] = Sensitization of TRAIL-induced apoptosis in human RC-58T/h/SA#4 cells assessed as procaspase-3 activation at 20 uM after 24 hrs by immunoblotting analysis relative to untreated control; format: functional; outline: as §2
[14] = Induction of apoptosis in human RC-58T/h/SA#4 cells assessed as DR4 expression at 20 uM after 18 hrs by immunoblotting analysis relative to untreated control; format: functional
[15] = Induction of apoptosis in human RC-58T/h/SA#4 cells assessed as DR4 expression at 40 uM after 24 hrs by immunoblotting analysis relative to untreated control; format: functional
[16] = species: Homo sapiens; assay: Sensitization of TRAIL-induced apoptosis in human RC-58T/h/SA#4 cells assessed as AIF level in mitochondria at 20 uM after 24 hrs by immunoblotting analysis relative to untreated control; format: functional, cell-based; outline: as §3
[17] = Induction of ROS generation in human RC-58T/h/SA#4 cells at 40 uM after 30 mins by flow cytometry (reference value: 1.9%); format: functional
[18] = species: Homo sapiens; assay: Sensitization of TRAIL-induced apoptosis in human RC-58T/h/SA#4 cells assessed as cytochrome C level in mitochondria at 20 uM after 24 hrs by immunoblotting analysis relative to untreated control; format: functional, cell-based; outline: as §3
[19] = Induction of apoptosis in human RC-58T/h/SA#4 cells assessed as DR5 expression at 5 uM after 24 hrs by immunoblotting analysis relative to untreated control; format: functional
[20] = Sensitization of TRAIL-induced apoptosis in human RC-58T/h/SA#4 cells assessed as accumulation at Sub-G1 phase at 20 uM after 24 hrs by annexin-V/propidium iodide staining-based flow cytometry (reference value: 4.8%); format: functional
[21] = Sensitization of TRAIL-induced apoptosis in human RC-58T/h/SA#4 cells assessed as procaspase-8 activation at 20 uM after 24 hrs by immunoblotting analysis relative to untreated control; format: functional; outline: as §2
[22] = Induction of apoptosis in human RC-58T/h/SA#4 cells assessed as AIF level in cytosol at 20 uM after 24 hrs by immunoblotting analysis relative to untreated control; format: functional; outline: as §4
[23] = Induction of ROS generation in human RC-58T/h/SA#4 cells at 20 uM after 30 mins by flow cytometry (reference value: 1.9%); format: functional

With `CC(C)/C=C/C(=O)c1ccoc1` the Activity [1] was “Dose-dependent effect”, the Ratio [2] was 1.6 and the Ratio [3] was 0.7. For the same compound, the Ratio [4] was 2.2, the Ratio [5] was 1.2 and the Ratio [6] was 1. The Activity [7] was “Active”, the Activity [8] was “inactive” and the Ratio [9] was 1.2. For the same compound, the Ratio [10] was 1.8, the Activity [11] was “Active” and the Ratio [12] was 1.2. For the same compound, the Ratio [13] was 0.4, the Ratio [14] was 1.1 and the Ratio [15] was 1.1. For the same compound, the Ratio [16] was 0.3, the Activity [17] was 2.5% and the Ratio [18] was 0.5. The Ratio [19] was 1.1, the Activity [20] was 18% and the Ratio [21] was 0.3. It also gave a Ratio [22] of 1.1 and an Activity [23] of 2.9%.
